# Reference: publication PMC3786410 (Bioorganic & medicinal chemistry, 2013)
# Where two headings read alike, the source gives them in different places.
# Assays:
# S1PR2 [1] = target: T1, S1PR2 (Homo sapiens, UniProt O95136); test: JTE-013 inhibition of agonists in the S1PR2 CRE-bla assay; assay type: cell-based; details: linear regression of Schild plot, against S1P
# S1PR2 [2] = target: T1, S1PR2; test: 33P-S1P radioligand competition binding assay; details: read-out: IC50, displacement of radiolabeled S1P, S1PR2-CRE bla cells, 4°C
# CRE = details: ref PubChem AID 662; cited from earlier work
# [3] = system: CRE-bla parental cell line; test: parental CRE-bla CHO cell line counterscreen assay; assay type: cell-based
# How it was run: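 Counterscreen in the parental CRE-β-lactamase reporter CHO line without S1PR2, run alongside the S1PR2 assay. Hits were retested in triplicate at 5 micromolar and then tested in dose response.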
# wild type S1PR2 = wild type S1PR2 (Homo sapiens, UniProt O95136); test: GloSensor cAMP assay, wild type S1PR2-eGFP Jump-In CHO cells; assay type: cell-based
# [4] = target: triple mutant S1PR2 (R108A, E109A and K269A) (Homo sapiens, UniProt O95136, E109A/K269A/R108A); test: GloSensor cAMP assay, triple mutant S1PR2-eGFP Jump-In CHO cells; assay type: cell-based
# S1PR1 = S1PR1 (Homo sapiens, UniProt P21453); test: S1PR1 agonist assay; assay type: cell-based
# S1PR5 = S1PR5 (Homo sapiens, UniProt Q9H228); test: S1PR5 agonist assay; assay type: cell-based
# S1PR4 = target: T2, S1PR4 (Homo sapiens, UniProt O95977); test: S1PR4 agonist assay; assay type: cell-based
# T2 sequence (O95977 1-384): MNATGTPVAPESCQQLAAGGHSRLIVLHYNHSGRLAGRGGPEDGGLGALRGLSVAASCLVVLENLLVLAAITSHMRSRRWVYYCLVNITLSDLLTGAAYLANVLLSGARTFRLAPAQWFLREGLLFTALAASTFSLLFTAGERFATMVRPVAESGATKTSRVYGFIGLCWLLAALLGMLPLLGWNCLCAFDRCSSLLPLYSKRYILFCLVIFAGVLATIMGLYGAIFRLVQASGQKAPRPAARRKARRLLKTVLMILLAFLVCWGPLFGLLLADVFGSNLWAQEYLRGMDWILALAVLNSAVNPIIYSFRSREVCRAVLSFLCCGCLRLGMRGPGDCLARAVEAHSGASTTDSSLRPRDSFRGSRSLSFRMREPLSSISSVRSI
# S1PR3 = S1PR3 (Homo sapiens, UniProt Q99500); test: S1PR3 agonist assay; assay type: cell-based
# S1PR2 [5] = target: T1, S1PR2; test: S1PR2 CRE-bla CHO reporter agonist assay; assay type: cell-based; details: for EC50: read-out: EC50 S1PR2; for Emax: read-out: Max Activity (% of 1 μM S1P)
# How it was run: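 Stable CHO line carrying a CRE-driven β-lactamase reporter and expressing human S1PR2, run in 384-well format. […] For antagonist challenge, agonist dose responses were run with a reference S1PR2 antagonist at 10, 30 or 90 nM.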
# T1 sequence (O95136 whole entry): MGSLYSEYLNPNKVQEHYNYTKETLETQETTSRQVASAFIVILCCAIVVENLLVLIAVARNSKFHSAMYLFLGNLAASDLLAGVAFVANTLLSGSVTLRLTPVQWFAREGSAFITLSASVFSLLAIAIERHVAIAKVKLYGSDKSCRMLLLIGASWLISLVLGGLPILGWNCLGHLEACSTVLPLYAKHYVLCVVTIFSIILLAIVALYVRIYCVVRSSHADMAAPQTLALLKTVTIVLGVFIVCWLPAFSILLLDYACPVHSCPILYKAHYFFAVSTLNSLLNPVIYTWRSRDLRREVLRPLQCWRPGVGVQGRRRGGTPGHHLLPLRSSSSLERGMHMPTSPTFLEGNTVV
# Sequence of S1PR1 (P21453 whole entry, species assumed): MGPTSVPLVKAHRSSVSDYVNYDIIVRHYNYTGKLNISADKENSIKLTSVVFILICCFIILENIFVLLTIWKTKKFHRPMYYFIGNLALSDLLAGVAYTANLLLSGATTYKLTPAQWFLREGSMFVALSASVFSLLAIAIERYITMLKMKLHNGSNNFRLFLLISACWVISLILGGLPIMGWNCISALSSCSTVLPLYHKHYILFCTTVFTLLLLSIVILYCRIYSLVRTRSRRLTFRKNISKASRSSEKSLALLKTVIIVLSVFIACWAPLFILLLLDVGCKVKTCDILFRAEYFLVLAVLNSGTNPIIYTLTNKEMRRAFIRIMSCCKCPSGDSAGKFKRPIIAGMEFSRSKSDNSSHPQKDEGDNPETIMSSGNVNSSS
# Sequence of wild type S1PR2 (O95136 whole entry): as the sequence (O95136 whole entry) above
# Sequence of S1PR3 (Q99500 whole entry, species assumed): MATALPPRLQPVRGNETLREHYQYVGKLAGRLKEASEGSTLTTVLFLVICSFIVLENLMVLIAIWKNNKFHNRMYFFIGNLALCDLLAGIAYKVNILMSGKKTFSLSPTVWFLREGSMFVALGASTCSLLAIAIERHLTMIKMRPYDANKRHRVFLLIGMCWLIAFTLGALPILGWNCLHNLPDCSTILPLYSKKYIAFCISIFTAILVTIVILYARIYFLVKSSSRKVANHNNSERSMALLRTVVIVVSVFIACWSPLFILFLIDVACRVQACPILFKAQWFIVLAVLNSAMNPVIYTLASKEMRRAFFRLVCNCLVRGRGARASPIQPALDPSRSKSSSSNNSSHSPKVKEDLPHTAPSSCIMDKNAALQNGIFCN
# Sequence of S1PR5 (Q9H228 whole entry, species assumed): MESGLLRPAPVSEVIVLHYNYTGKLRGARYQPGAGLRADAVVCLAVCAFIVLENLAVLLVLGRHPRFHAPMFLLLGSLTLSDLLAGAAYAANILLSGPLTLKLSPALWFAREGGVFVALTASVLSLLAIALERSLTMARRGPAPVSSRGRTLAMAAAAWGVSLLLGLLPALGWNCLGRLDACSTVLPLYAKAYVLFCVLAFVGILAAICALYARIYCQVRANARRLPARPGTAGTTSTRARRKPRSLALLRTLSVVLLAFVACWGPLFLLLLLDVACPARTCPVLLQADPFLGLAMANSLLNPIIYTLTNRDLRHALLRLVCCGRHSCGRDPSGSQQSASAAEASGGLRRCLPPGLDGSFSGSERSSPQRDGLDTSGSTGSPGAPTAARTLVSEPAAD
# Sequence of triple mutant S1PR2 (R108A, E109A and K269A) (O95136 whole entry R108A/E109A/K269A): as the sequence (O95136 whole entry) above, with R108A, E109A, K269A counted along it
compound,measurement,setting,value
Cc1nn(C)c2nc(NNC(=O)Nc3cc(Cl)nc(Cl)c3)cc(C(C)C)c12 [JTE-013],Ki,S1PR2 [1],20 nM
same,IC50,S1PR2 [2],53 nM
CCOC(=O)c1c(C)n(C)c2ccc(OCC(O)Cn3nc(C)cc3C)cc12 (stereo not drawn) [MLS000049871],activity in PubChem AID 662,CRE,active
same,activity in the CRE-bla counterscreen (in words),[3],inactive
"CCCCCCCCCCCCC/C=C/[C@@H](O)[C@@H](N)COP(=O)(O)O [S1P, Sphingosine 1-phosphate, reference compound]",agonist efficacy (in words),wild type S1PR2,full agonists
same,cAMP response (in words),[4],did not elicit a rise in luciferase activity
Cc1ccc(Sc2ccc(C3SCCS3)cc2[N+](=O)[O-])cc1 [compound 3],activity in S1PR1 agonist assay,S1PR1,inactive
same,activity in S1PR5 agonist assay,S1PR5,inactive
same,activity in S1PR4 agonist assay,S1PR4,inactive
same,activity in S1PR3 agonist assay,S1PR3,inactive
same,EC50,"S1PR2 [5]; Table 2, purchased analogues of XAX-164",550 nM
same,Emax,S1PR2 [5]; Table 2,130%
Cc1cc(C(=O)Cn2cc(C#N)ccc2=O)c(C)n1Cc1ccccc1 [compound 14],activity in S1PR1 agonist assay,S1PR1,inactive
same,activity in S1PR5 agonist assay,S1PR5,inactive
same,EC50,"wild type S1PR2; read-out: EC50, cAMP response",1600 nM
same,activity in S1PR4 agonist assay,S1PR4,inactive
same,activity in the CRE-bla counterscreen (in words),[3],inactivity
same,activity in S1PR3 agonist assay,S1PR3,inactive
same,increase in potency,S1PR2 [5]; cyanide group in place of the trifluoromethyl of 10,1.6 fold
same,EC50,"S1PR2 [5]; Table 3, synthesized compounds",480 nM
same,Emax,S1PR2 [5]; Table 3,100%
